Fibroblast inh = blocks proliferation of human lung fibroblasts | LL 47 human lung fibroblast viability, ATP luminescence; hits give low values | viability, % at 10 µM | actives 1.1% (n = 85,000);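 active = viability at or below 50% in the single dose screen; inactive = viability above 50%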;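 also: compound exposure lasted 72 h before the ATP readout; 100% = median luminescence of untreated cell-only wells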
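Assay system: human lung fibroblast line LL 47, low passage. Input: 1,150 fibroblasts seeded per well. Times: overnight cell rest, 72 h compound treatment at 37 °C. Evaluation: % viability of median cell-only signal. Technique: luminescent ATP detection, CellTiter-Glo. Control set: cell-only wells, no compound.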
H69AR growth 86K = blocks growth of human H69AR lung tumor cells; H69AR lung tumor viability, ATP luminescence, 72 h; hits give low values; viability, % at 10 µM; actives 6% (n = 85,000);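 active = viability at or below 40%; inactive = viability above 40%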;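 also: multidrug resistant small cell line overexpressing MRP-1 efflux transporter; 100% = mean luminescence of untreated control wells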
HUVEC inhibit = blocks proliferation of human endothelial cells. HUVEC proliferation, CellTiter-Glo luminescence, 72 h; hits give low values. viability, % at 10 µM (by protocol). actives 1.1% (n = 86,000);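 active = viability at or below 30%; inactive = viability above 30%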;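 also: 100% = median luminescence of DMSO-only cell control wells on each plate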
HCT116 bCat-KO = beta-catenin-lacking colon tumor cell growth suppression. actives 1.5% (n = 140,000). HCT116 beta-catenin knockout viability, CellTiter-Glo, 60 h; hits give low values. viability, % at 10 µM. AID 818;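 active = viability at or under a set limit, the compound median less 4 SD, cut at about 6% in these data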;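 also: 0% = Hyamine 1622 control at 20 µM and 100% = untreated cell control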
PTEN del growth = growth suppressors of cells with PTEN tumor suppressor deletion | HCT116 PTEN-null viability, CellTiter-Glo, 60 h; hits give low values | viability, % at 10 µM | actives 1.2% (n = 140,000);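 active = viability at or below a set limit, 4 SD under the median of all tested compounds, cut at about 3.7% in these data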;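 also: PTEN knockout HCT116 line with beta catenin targeted HCT116 as companion control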
Phagocyt inh = inhibitors of macrophage phagocytosis. AID 1029. inhibition, % at 5 µM. actives 0.07% (n = 110,000). J774A.1 macrophage IgG-bead phagocytosis, imaging;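 active = inhibition above the mean of the plate negative controls plus 5 SD, cut at about 13% in these data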;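 also: phagocytic index as fraction of beads internalized from green versus red external bead signal; plate controls were DMSO negative control for no effect and cytochalasin-D positive control for full effect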
The depositor's hits bear a star; · = no result given. The entries come from a sample that favours hits as a whole.

SMILES	Fibroblast inh	H69AR growth 86K	HUVEC inhibit	HCT116 bCat-KO	PTEN del growth	Phagocyt inh
Cc1nc(SCC(=O)c2c(C)[nH]c3ccccc23)c2c(=O)n(C)c(=O)n(CC(C)C)c2n1	96	39*	83	·	·	6
Oc1ccc2ccccc2c1/C=N/Nc1nnc(-c2ncc[nH]2)c2ccccc12	·	·	·	4.9*	2.1*	0
CCC(=O)c1cc2c(C)cc(=O)oc2c(C)c1OC(=O)C(C)C	·	·	·	86	87	·
Cc1cc(C)cc(Nc2cc(=O)n(C3CCCCC3)c(=O)[nH]2)c1	89	39*	73	77	75	-1
CC1CCCCC1NC(=O)c1cc2ccccc2o1 (centres undefined)	·	·	·	74	84	-3
O=C(NCc1cccnc1)c1ccc(COc2ccc3c(c2)CCC3)o1	95	6.4*	81	75	64	2
COc1ccc(C(=O)N2CCCC(c3nc(-c4cc(OC)c(OC)c(OC)c4)no3)C2)cc1 (centres undefined)	93	35*	79	90	92	0
Cc1c(Br)c([N+](=O)[O-])nn1CC(=O)N1CCCc2ccccc21	·	·	·	87	97	1
COc1ccc(C2=NOC(CN3C(=O)c4ccccc4S3(=O)=O)C2)cc1 (centres undefined)	114	85	106	88	102	38*
O=[N+]([O-])c1ccc(Sc2nc3ccccc3o2)c([N+](=O)[O-])c1	0.9*	0.2*	2.6*	1.9*	1.4*	0
COc1ccccc1C(=O)Nc1cc(Cl)ccc1O	96	87	87	83	75	-1
CCC1CCc2c(sc(NC(=O)c3ccco3)c2C(N)=O)C1 (centres undefined)	96	44	85	79	71	·
CCN1C(=O)c2ccccc2S(=O)(=O)c2ccc(C(=O)NCc3cccnc3)cc21	103	98	95	101	98	1
Cc1cc(C)nc(NC(=O)CSc2nc3ccccc3s2)n1	89	91	86	93	90	0
COc1ccc2[nH]c(C)c(CCNC(=S)Nc3cccc(C)c3)c2c1	·	·	·	56	69	·
Cc1ccc2cc(CN(Cc3ccccc3)Cc3nnnn3C3CCCC3)c(=O)[nH]c2c1	108	5.0*	74	15	15	0
c1cc(-c2nc3cc(Oc4ccc5oc(-c6ccncc6)nc5c4)ccc3o2)ccn1	104	88	107	·	·	·
CCc1ccc(-c2nc(CN3CCC(C(=O)NCCN(CC)c4ccccc4)CC3)c(C)o2)cc1	17*	1.6*	2.3*	1.9*	1.7*	-1
Cc1nn2c(N3CCN(C(=O)c4ccco4)CC3)cc(C(C)(C)C)nc2c1-c1ccccc1	87	100	73	3.8*	7	·
c1ccc(-c2nc(-c3cccs3)[nH]c2-c2ccccc2)cc1	·	·	·	74	68	·
O=C(Nc1ccc(F)cc1)c1nc[nH]c1C(=O)Nc1ccccc1[N+](=O)[O-]	·	·	·	2.8*	1.6*	-8
C=CCn1c(=O)/c(=C/c2ccc(F)cc2)s/c1=C(\C#N)c1nnc2n1CCCCC2	81	39*	70	57	52	1
CC1CCCN(c2oc(-c3cccc4ccccc34)nc2C#N)C1 (centres undefined)	47*	95	96	89	95	-1
CCc1ccc2oc(=O)cc(CN3CCN(c4ccc(F)cc4)CC3)c2c1	26*	37*	40	78	76	-1
Cc1cccc(NS(=O)(=O)c2cccc3nsnc23)c1	91	88	91	91	95	·
SMILES	Fibroblast inh	H69AR growth 86K	HUVEC inhibit	HCT116 bCat-KO	PTEN del growth	Phagocyt inh
Clc1ccc(-c2nc3cnccn3c2Nc2ccc3c(c2)OCO3)cc1	94	25*	91	29	24	1
Cc1sc2nc3c4ccccc4c(NCc4ccco4)nn3c(=O)c2c1C	92	34*	82	61	61	-5
COc1ccc(C(C(=O)NC2CCCC2)N(C(=O)c2snc(-c3ccc(F)cc3)c2N)c2ccc(OC)cc2)cc1 (centres undefined)	·	·	·	71	62	·
CCOC(=O)N1CCN(S(=O)(=O)c2ccc(C(=O)Nc3nnc(C4CC4)o3)cc2)CC1	·	·	·	92	84	-8
O=C(Nc1ccccc1)c1ccc(S(=O)(=O)N2CCCCC2)cc1	·	·	·	87	96	·
CC(C)(C)C(=O)[C@@H]1[C@@H]2C(=O)N(Cc3ccccc3)C(=O)[C@@H]2[C@H]2c3ccccc3C=CN12	101	34*	105	89	91	1
COC(=O)c1sccc1NC(=O)c1c(C)c(-c2cccc(Cl)c2)nc2ccccc12	·	·	·	66	74	-6
Cc1cc(F)ccc1S(=O)(=O)Nc1ccccc1C(=O)Nc1ccccc1-c1nc2ccccc2[nH]1	·	·	·	3.7*	4	-12
Cc1cc(C)n(-c2nc(NCC(C)O)c3c4c(sc3n2)COC(C)(C)C4)n1 (centres undefined)	93	59	92	73	76	-3
Cc1ccc(-c2cc(-c3ccc4c(c3)OCO4)c(C#N)c(N)n2)o1	85	19*	71	49	56	1
Brc1ccccc1Cn1c(-c2cscn2)nc2ccccc21	90	83	107	63	67	-1
Cc1ccc(OCC(=O)Nc2ccc(O)c(-c3nc4ccccc4o3)c2)cc1	54	13*	3.0*	86	71	-1
FC(F)(F)c1cccc(Cn2nnnc2-c2cc(Cl)cc(Cl)c2)c1	·	·	·	71	73	·
CC(=O)/C=C/n1c(=S)oc2ccccc21	·	·	·	5.3*	5	6
Cc1ccc2nc(SCC(=O)Nc3cc(C(F)(F)F)ccc3N3CCOCC3)[nH]c2c1	40*	12*	29*	10	13	4
Cc1noc(C)c1COc1cccc(C(=O)Nc2ccccc2N2CCOCC2)c1	·	·	·	83	79	-4
COc1cc(C(=O)OCC(=O)c2cc(C)n(C)c2C)cc(OC)c1OC	67	24*	64	29	35	2
COc1ccc(N2CCN(c3oc(Cc4ccccc4)nc3C#N)CC2)cc1	96	35*	82	64	60	·
Cc1sc2cc(-c3cccc([N+](=O)[O-])c3)c(-c3cccc([N+](=O)[O-])c3)c[n+]2c1C	·	·	·	96	102	-5
CCN(CC)S(=O)(=O)c1cc(C(=O)OCC(=O)Nc2cccc(Br)c2)ccc1F	·	·	·	89	101	-3
Cc1nc(SCc2cccc(Oc3ccccc3)c2)n[nH]1	92	102	108	91	86	-4
COc1ccccc1CP(=O)(c1ccccc1)c1ccccc1	·	·	·	93	83	0
COc1ccc(NC(=O)Nc2nnc(N3CCC(C)CC3)s2)cc1OC	94	37*	83	98	90	·
Cc1ccccc1C1C(C#N)=C2N=C(N)c3c(sc4c3CCCCC4)N2C2=C1C(=O)CCC2 (centres undefined)	·	·	·	41	28	·
CCOC(=O)C1=C(c2ccccc2)Nc2ncnn2C1c1ccc(OC)c(OC)c1OC (centres undefined)	·	·	·	99	105	·
CC(C)c1ccc2oc(=O)cc(CN3CCN(c4ccc(F)cc4)CC3)c2c1	92	69	70	60	65	1
CCc1cccc(NC(=O)CSCc2cc(=O)[nH][nH]2)c1	96	92	91	107	98	-3
COc1ccc(-c2cc(C(F)(F)F)nc(SCC(=O)Nc3sc4c(c3C#N)CCC4)n2)cc1	·	·	·	65	72	-1
